Screening data: PubChem BioAssay, Broad Institute
Cneo AK release: Cryptococcus neoformans lysis via adenylate kinase release; C. neoformans lysis, adenylate kinase release luminescence, 4 h; normalised: neutral wells 0, clomiphene wells 100; lysis activity, % at 15 µM; hit rate 0.2% among 360,000; AID 651654;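 active = mean lysis activity across replicates of at least 80%, whatever share of replicates individually reach that level; inactive = mean lysis activity below 80%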
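Assay system: log-phase C. neoformans yeast / Quantity: yeast cell density of 5 × 10^6 cells/mL / Medium: fresh YPD growth medium / Compound: single dose / Timing: static 4 h at 37 °C with compound, 1 h detection / Measured by: adenylate kinase release luminescence / Read-out: lysis from increased AK signal / Benchmarks: Clomiphene as positive lysis control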
PGC1a acetyl inh: lowers PGC1a acetylation signal in U2OS cells | hit rate 0.17% among 350,000 | AID 651687 | AlphaScreen anti-acetyl-lysine; with virally co-expressed GCN5 acetyltransferase | inhibition, % at 15.6 µM;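 active = every replicate shows inhibition of at least 40%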
S100A4 MyoIIA: S100A4-myosin IIA interaction inhibition. S100A4/TAMRA-MyoIIA peptide fluorescence polarization. inhibition, % at 10.7 µM. hit rate 0.14% among 360,000. AID 652163;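 active = mean inhibition of at least 70% across replicates, with every replicate also reaching that level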
Target sequence (P26447 whole entry, looked up): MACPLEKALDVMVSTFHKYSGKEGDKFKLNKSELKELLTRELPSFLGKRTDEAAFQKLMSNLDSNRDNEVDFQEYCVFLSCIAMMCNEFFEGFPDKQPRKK
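Material: human S100A4 monomer with TAMRA-labelled myosin IIA peptide; buffer or medium: HEPES pH 7.2 with CaCl2, KCl, NaCl, DTT, Triton; compound dosing: one concentration per compound; schedule: 5 min incubation before reading; benchmarks: neutral control DMSO, positive control TFP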
SIRT5 block: blocks human SIRT5 desuccinylation of peptide; hit rate 1.1% among 330,000; inhibition, % at 15 µM; Q9NXA8; Purified SirT5, succinyl-peptide AMC, trypsin-coupled fluorescence; AID 652115; in the data active = inhibition above about 15%
Target sequence (Q9NXA8 whole entry, looked up): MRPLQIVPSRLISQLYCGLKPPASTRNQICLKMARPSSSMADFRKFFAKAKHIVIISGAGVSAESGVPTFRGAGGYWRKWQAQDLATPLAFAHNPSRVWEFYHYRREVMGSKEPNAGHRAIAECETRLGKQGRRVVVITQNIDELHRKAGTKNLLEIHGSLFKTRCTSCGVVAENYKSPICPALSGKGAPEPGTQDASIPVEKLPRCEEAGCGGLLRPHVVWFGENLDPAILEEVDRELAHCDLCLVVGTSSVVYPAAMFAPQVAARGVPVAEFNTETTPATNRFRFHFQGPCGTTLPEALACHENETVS
rRNA inh HTS: inhibits bacterial ribosomal RNA function over humanized ribosomes | AID 720706 | hit rate 1.6% among 350,000 | GFP signal change (wild-type ribosome), % (concentration not given with the values) | E. coli WT GFP vs humanized-ribosome RFP mutants, fluorescence, 24 h; hits give low values; DMSO median 0, no signal -100;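 active = significant combined selectivity score with lowered wild-type GFP, culture density cut under 30%, mutant RFP and density less affected; inactive = any of these conditions unmet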
C2C12 statin: protects C2C12 myotubes from simvastatin toxicity; ATP luminescence, 48 h; scaled: DMSO 0, geranylgeraniol control 100; AID 602340; hit rate 0.78% among 330,000; rescue of ATP level, % at 7.49 µM;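 active = mean ATP rescue above about 67%, or every replicate alone reaching that limit, limit read from the data, passing the limit was not always enough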;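 also: myotubes were challenged with 10 µM simvastatin during compound exposure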
A number is an active result. In the library only some 3% were active in any assay of this set; here they are far more common.

Cc1ccc(SCc2[nH]nc3c2C(c2ccc(C)o2)C(C#N)=C(N)O3)cc1 (centres undefined) was read as Cneo AK release inactive, S100A4 MyoIIA inactive, SIRT5 block inactive, rRNA inh HTS -37 and C2C12 statin inactive.
`COc1ccccc1NS(=O)(=O)c1ccc2c(c1)OCCO2` gave Cneo AK release inactive, PGC1a acetyl inh inactive, S100A4 MyoIIA inactive, SIRT5 block inactive and rRNA inh HTS inactive.
Screening C[C@H]1CN([C@@H](C)CO)C(=O)c2cc(NC(=O)Cc3cn(C)c4ccccc34)ccc2O[C@H]1CN(C)C(=O)NC1CCCCC1 returned Cneo AK release inactive, PGC1a acetyl inh inactive, S100A4 MyoIIA inactive, SIRT5 block inactive, rRNA inh HTS inactive and C2C12 statin inactive.
COC(=O)c1ccc(C)c(NS(=O)(=O)c2ccc3c(c2)OCCO3)c1 was read as Cneo AK release inactive, PGC1a acetyl inh inactive and C2C12 statin 91.8.
Screening CCN(CC)S(=O)(=O)c1cccc(-c2n[nH]c(=S)n2/N=C/c2ccc(OC(F)F)cc2)c1 returned S100A4 MyoIIA inactive, SIRT5 block inactive and rRNA inh HTS -18.1.
Screening CCN(CC)CCC#CC(O)(c1ccccc1)C1CCCCC1 (centres undefined) returned PGC1a acetyl inh inactive, S100A4 MyoIIA inactive, SIRT5 block inactive and rRNA inh HTS inactive.
For C[C@H](CO)N1C[C@H](C)[C@@H](CN(C)S(=O)(=O)c2ccc(Cl)cc2)Oc2c(NS(C)(=O)=O)cccc2C1=O the results were Cneo AK release inactive, PGC1a acetyl inh inactive, S100A4 MyoIIA inactive, SIRT5 block inactive, rRNA inh HTS inactive and C2C12 statin inactive.
O=C(C[C@@H]1C=C[C@@H](NC(=O)C2CC2)[C@@H](CO)O1)NCCCN1CCOCC1 was read as Cneo AK release inactive, PGC1a acetyl inh inactive, S100A4 MyoIIA inactive, SIRT5 block inactive, rRNA inh HTS inactive and C2C12 statin inactive.
Screening Cc1ccc(/C=N/Nc2ccc(C(=O)O)cc2)o1 returned PGC1a acetyl inh inactive, S100A4 MyoIIA inactive, SIRT5 block inactive and rRNA inh HTS inactive.
For COc1ccc2nc(Nc3nc(C)c(C(C)=O)s3)sc2c1 the results were Cneo AK release inactive, PGC1a acetyl inh inactive and C2C12 statin inactive.
OC(COC(c1ccc(F)cc1)c1ccc(F)cc1)CN1CCCC(C(F)(F)F)C1 (centres undefined) was read as Cneo AK release inactive, PGC1a acetyl inh inactive, S100A4 MyoIIA inactive, SIRT5 block inactive, rRNA inh HTS -22.9 and C2C12 statin inactive.
Screening Oc1ccc(N=Nc2n[nH]c(-c3ccc(Cl)cc3)n2)cc1 returned Cneo AK release inactive, PGC1a acetyl inh inactive, S100A4 MyoIIA inactive, SIRT5 block inactive, rRNA inh HTS -18 and C2C12 statin inactive.
Screening CC(C)CCOc1ccc(C(=O)N2CCCC2C(=O)O)cc1 (centres undefined) returned PGC1a acetyl inh inactive, S100A4 MyoIIA inactive, SIRT5 block 17 and rRNA inh HTS inactive.
Screening CC(C)NC(=O)Nc1ccc2c(c1)CC(=O)N([C@H](C)CO)C[C@H](C)[C@H](CN(C)Cc1ccc(Cl)c(Cl)c1)O2 returned Cneo AK release inactive, PGC1a acetyl inh inactive, S100A4 MyoIIA inactive, SIRT5 block inactive, rRNA inh HTS inactive and C2C12 statin inactive.
`C[C@@H]1CCCCO[C@H](CN(C)C(=O)Nc2ccc(F)cc2)[C@H](C)CN([C@@H](C)CO)C(=O)c2cc(NC(=O)Cc3ccccc3)ccc2O1` gave Cneo AK release inactive, PGC1a acetyl inh inactive, S100A4 MyoIIA inactive, SIRT5 block inactive, rRNA inh HTS inactive and C2C12 statin 87.
`COc1ccc(-c2ccc3c(c2)O[C@H](CN(C)C(C)=O)[C@H](C)CN([C@@H](C)CO)S3(=O)=O)cc1` gave Cneo AK release inactive, PGC1a acetyl inh inactive, S100A4 MyoIIA inactive, SIRT5 block inactive, rRNA inh HTS inactive and C2C12 statin inactive.
COc1cc(/C=C2\SC(=Nc3ccc(Cl)c(C(=O)O)c3)NC2=O)c(Br)c(Br)c1O was read as Cneo AK release inactive, PGC1a acetyl inh inactive, S100A4 MyoIIA inactive, SIRT5 block 25.8, rRNA inh HTS inactive and C2C12 statin inactive.
`O=C(Nc1ccccc1Cl)c1sccc1-c1ccccc1` gave Cneo AK release inactive, S100A4 MyoIIA inactive, SIRT5 block 79, rRNA inh HTS inactive and C2C12 statin inactive.
For C[C@H]1CCCCO[C@H](CN(C)C(=O)Cc2ccccc2)[C@@H](C)CN([C@@H](C)CO)C(=O)c2cc(N(C)C)ccc2O1 the results were PGC1a acetyl inh inactive, rRNA inh HTS inactive and C2C12 statin inactive.
C[C@H](CO)N1C[C@H](C)[C@@H](CN(C)Cc2ccc3c(c2)OCO3)Oc2ccc(NC(=O)Nc3ccc(C(F)(F)F)cc3)cc2CC1=O was read as Cneo AK release inactive, PGC1a acetyl inh inactive, S100A4 MyoIIA inactive, SIRT5 block inactive, rRNA inh HTS inactive and C2C12 statin inactive.
For CCOC(=O)C1=C2c3ccc4ccccc4c3CC(C)(C)N2C(=O)C1=O the results were Cneo AK release inactive, S100A4 MyoIIA inactive, SIRT5 block inactive and rRNA inh HTS -28.9.
CCn1c(=O)c(C(=O)CN2CCN(S(=O)(=O)c3ccccc3)CC2)c(N)n(Cc2ccccc2)c1=O was read as PGC1a acetyl inh inactive, S100A4 MyoIIA inactive, SIRT5 block inactive and rRNA inh HTS inactive.
COc1ccc(-c2cc(C(=O)NN)[nH]n2)cc1OC was read as PGC1a acetyl inh inactive, S100A4 MyoIIA inactive, SIRT5 block inactive and rRNA inh HTS -21.5.
For O=C(CCN1CCCCC1)N[C@@H]1CC[C@H](CCNS(=O)(=O)c2ccc(Cl)cc2)O[C@H]1CO the results were Cneo AK release inactive, PGC1a acetyl inh inactive, S100A4 MyoIIA inactive, SIRT5 block inactive, rRNA inh HTS inactive and C2C12 statin inactive.
For O=C(CSc1nnc(-c2ccncc2)n1Cc1ccco1)Nc1ccccc1Cl the results were PGC1a acetyl inh inactive.
`Cc1cccc(Cn2c(N3CCCCC3C)nc3c2c(=O)[nH]c(=O)n3C)c1` (centres undefined) gave Cneo AK release inactive, PGC1a acetyl inh inactive, S100A4 MyoIIA inactive, SIRT5 block inactive, rRNA inh HTS inactive and C2C12 statin 120.
Screening CN1CCN(c2ccc([N+](=O)[O-])c(-n3nc(-c4ccccc4)c4ccccc4c3=O)c2)CC1 returned Cneo AK release inactive, PGC1a acetyl inh inactive and C2C12 statin 80.
COc1ccc2nc(-n3c(O)c(C4=c5ccccc5=NC4=O)[nH]c3=S)sc2c1 was read as Cneo AK release inactive, PGC1a acetyl inh inactive, S100A4 MyoIIA inactive, SIRT5 block inactive and rRNA inh HTS -44.
Screening CNC(=S)SCCOc1ccccc1 returned S100A4 MyoIIA inactive, SIRT5 block inactive and rRNA inh HTS inactive.
CC(C)CC#Cc1ccc2c(c1)O[C@H](CN(C)Cc1ccc(C(=O)O)cc1)[C@@H](C)CN([C@H](C)CO)S2(=O)=O was read as Cneo AK release inactive, PGC1a acetyl inh inactive, S100A4 MyoIIA inactive, SIRT5 block 29 and C2C12 statin inactive.
For Cc1noc(C)c1S(=O)(=O)Nc1ccc2c(c1)CC(=O)N([C@@H](C)CO)C[C@@H](C)[C@H](CN(C)C(=O)Nc1ccc(F)cc1)O2 the results were Cneo AK release inactive, PGC1a acetyl inh inactive, S100A4 MyoIIA inactive, SIRT5 block inactive, rRNA inh HTS inactive and C2C12 statin inactive.
